Test results as given in ChEMBL document CHEMBL5247575 (J Med Chem, 2018).

What was measured:
Klebsiella pneumoniae [1] = experiment: Synergistic antibacterial activity against Klebsiella pneumoniae 1084/1957 producing KPC-3 assessed as cefepime MIC at 4 ug/ml by broth microdilution method; type: functional; details: dose 4 µg/ml
Outline: (§1)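 Broth microdilution per CLSI guidelines, using custom frozen panels. […] Each partner drug was also tested alone. MICs were run in triplicate and the modal value is reported.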

Klebsiella pneumoniae [2] = experiment: Synergistic antibacterial activity against Klebsiella pneumoniae 776/1742 producing KPC-2 assessed as cefepime MIC at 4 ug/ml by broth microdilution method; type: functional; details: dose 4 µg/ml
Pseudomonas aeruginosa [3] = experiment: Synergistic antibacterial activity against Pseudomonas aeruginosa CL232 assessed as cefepime MIC at 4 ug/ml by broth microdilution method; type: functional; details: dose 4 µg/ml
Escherichia coli [4] = experiment: Synergistic antibacterial activity against Escherichia coli DH10B assessed as meropenem MIC at 4 ug/ml by broth microdilution method; type: functional; details: dose 4 µg/ml
Acinetobacter baumannii [5] = experiment: Synergistic antibacterial activity against ADC deleted Acinetobacter baumannii transfected with pWH1266 OXA-23 assessed as meropenem MIC at 8 ug/ml by broth microdilution method; type: functional; details: dose 8 µg/ml
Outline: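 Broth microdilution per CLSI guidelines in frozen panels. Test compound held at fixed 8 mg/L while the partner β-lactam concentration was increased. Run in triplicate; modal MIC reported.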

Klebsiella pneumoniae [6] = experiment: Synergistic antibacterial activity against Klebsiella pneumoniae 761/1723 producing KPC-3 assessed as meropenem MIC at 4 ug/ml by broth microdilution method; type: functional; details: dose 4 µg/ml
Acinetobacter baumannii [7] = experiment: Synergistic antibacterial activity against Acinetobacter baumannii PR440 producing OXA-23/24/40 assessed as meropenem MIC at 8 ug/ml by broth microdilution method; type: functional; details: dose 8 µg/ml
Klebsiella pneumoniae [8] = experiment: Synergistic antibacterial activity against Klebsiella pneumoniae 1398/2291 producing KPC-3 assessed as cefepime MIC at 8 ug/ml by broth microdilution method; type: functional; details: dose 8 µg/ml; outline: as §1
Klebsiella pneumoniae [9] = experiment: Synergistic antibacterial activity against Klebsiella pneumoniae CAV 1543 producing OXA-48 assessed as meropenem MIC at 8 ug/ml by broth microdilution method; type: functional; details: dose 8 µg/ml
Klebsiella pneumoniae [10] = experiment: Synergistic antibacterial activity against Klebsiella pneumoniae 972/1910 producing KPC-3 assessed as cefepime MIC at 8 ug/ml by broth microdilution method; type: functional; details: dose 8 µg/ml
Pseudomonas aeruginosa [11] = experiment: Synergistic antibacterial activity against Pseudomonas aeruginosa 839 assessed as cefepime MIC at 4 ug/ml by broth microdilution method; type: functional; details: dose 4 µg/ml
[12] = Binding affinity to bacteria ADC-7 assessed as dissociation constant
Acinetobacter baumannii [13] = experiment: Synergistic antibacterial activity against Acinetobacter baumannii PR319 producing OXA-23/24/40 assessed as meropenem MIC at 8 ug/ml by broth microdilution method; type: functional; details: dose 8 µg/ml
Acinetobacter baumannii [14] = experiment: Synergistic antibacterial activity against Acinetobacter baumannii PR363 producing OXA-23 assessed as meropenem MIC at 4 ug/ml by broth microdilution method; type: functional; details: dose 4 µg/ml
Klebsiella pneumoniae [15] = experiment: Synergistic antibacterial activity against Klebsiella pneumoniae CAV 1543 producing OXA-48 assessed as cefepime MIC at 8 ug/ml by broth microdilution method; type: functional; details: dose 8 µg/ml
Pseudomonas aeruginosa [16] = experiment: Synergistic antibacterial activity against Pseudomonas aeruginosa 776 assessed as meropenem MIC at 4 ug/ml by broth microdilution method; type: functional; details: dose 4 µg/ml
Klebsiella pneumoniae [17] = experiment: Synergistic antibacterial activity against Klebsiella pneumoniae 1354/2241 producing KPC-3 assessed as cefepime MIC at 8 ug/ml by broth microdilution method; type: functional; details: dose 8 µg/ml; outline: as §1
Klebsiella pneumoniae [18] = experiment: Synergistic antibacterial activity against Klebsiella pneumoniae 440/1360 producing KPC-2 assessed as meropenem MIC at 4 ug/ml by broth microdilution method; type: functional; details: dose 4 µg/ml; outline: as §1
Klebsiella pneumoniae [19] = experiment: Synergistic antibacterial activity against Klebsiella pneumoniae 1108/1989 producing KPC-3 assessed as cefepime MIC at 8 ug/ml by broth microdilution method; type: functional; details: dose 8 µg/ml; outline: as §1
Escherichia coli [20] = experiment: Synergistic antibacterial activity against Escherichia coli DH10B transfected with pBR322-catI-KPC-2 assessed as meropenem MIC at 8 ug/ml by broth microdilution method; type: functional; details: dose 8 µg/ml; outline: as §1
Klebsiella pneumoniae [21] = experiment: Synergistic antibacterial activity against Klebsiella pneumoniae 1315/2198 producing KPC-3 assessed as meropenem MIC at 8 ug/ml by broth microdilution method; type: functional; details: dose 8 µg/ml; outline: as §1
Bacteria [22] = experiment: Inhibition of bacteria ADC-7 assessed as Koff rate using nitrocefin as substrate incubated for 30 mins
Escherichia coli [23] = experiment: Synergistic antibacterial activity against Escherichia coli DH10B transfected with pBC SK (-) KPC-2 assessed as meropenem MIC at 8 ug/ml by broth microdilution method; type: functional; details: dose 8 µg/ml
Klebsiella pneumoniae [24] = experiment: Synergistic antibacterial activity against Klebsiella pneumoniae NY BS producing OXA-232 assessed as cefepime MIC at 8 ug/ml by broth microdilution method; type: functional; details: dose 8 µg/ml
Acinetobacter baumannii [25] = experiment: Synergistic antibacterial activity against ADC deleted Acinetobacter baumannii transfected with pWH1266 producing OXA-24/40 assessed as meropenem MIC at 4 ug/ml by broth microdilution method; type: functional; details: dose 4 µg/ml
Acinetobacter baumannii [26] = experiment: Synergistic antibacterial activity against Acinetobacter baumannii PR359 producing OXA-23 assessed as cefepime MIC at 8 ug/ml by broth microdilution method; type: functional; details: dose 8 µg/ml
Acinetobacter baumannii [27] = experiment: Synergistic antibacterial activity against Acinetobacter baumannii PR448 producing OXA-23 assessed as cefepime MIC at 4 ug/ml by broth microdilution method; type: functional; details: dose 4 µg/ml
Klebsiella pneumoniae [28] = experiment: Synergistic antibacterial activity against Klebsiella pneumoniae 901/1860 producing KPC-3 assessed as cefepime MIC at 4 ug/ml by broth microdilution method; type: functional; details: dose 4 µg/ml
Acinetobacter baumannii [29] = experiment: Synergistic antibacterial activity against ADC deleted Acinetobacter baumannii assessed as meropenem MIC at 8 ug/ml by broth microdilution method; type: functional; details: dose 8 µg/ml
Klebsiella pneumoniae [30] = experiment: Synergistic antibacterial activity against Klebsiella pneumoniae 660/1568 producing KPC-3 assessed as meropenem MIC at 8 ug/ml by broth microdilution method; type: functional; details: dose 8 µg/ml; outline: as §1
Klebsiella pneumoniae [31] = experiment: Synergistic antibacterial activity against Klebsiella pneumoniae jefferson 1775 producing OXA-48 assessed as meropenem MIC at 4 ug/ml by broth microdilution method; type: functional; details: dose 4 µg/ml
Pseudomonas aeruginosa [32] = experiment: Synergistic antibacterial activity against Pseudomonas aeruginosa 839 assessed as cefepime MIC at 8 ug/ml by broth microdilution method; type: functional; details: dose 8 µg/ml
Klebsiella pneumoniae [33] = experiment: Synergistic antibacterial activity against Klebsiella pneumoniae jefferson 1775 producing OXA-48 assessed as cefepime MIC at 4 ug/ml by broth microdilution method; type: functional; details: dose 4 µg/ml
Pseudomonas aeruginosa [34] = experiment: Synergistic antibacterial activity against Pseudomonas aeruginosa 795 assessed as meropenem MIC at 8 ug/ml by broth microdilution method; type: functional; details: dose 8 µg/ml
Escherichia coli [35] = experiment: Synergistic antibacterial activity against Escherichia coli DH10B transfected with pBC SK (-) OXA-48 assessed as cefepime MIC at 8 ug/ml by broth microdilution method; type: functional; details: dose 8 µg/ml; outline: as §1
Pseudomonas aeruginosa [36] = experiment: Antibacterial activity against Pseudomonas aeruginosa 839 by broth microdilution method; type: functional
Escherichia coli [37] = experiment: Synergistic antibacterial activity against Escherichia coli DH10B transfected with pBC SK (-) KPC-2 assessed as cefepime MIC at 8 ug/ml by broth microdilution method; type: functional; details: dose 8 µg/ml
Bacteria [38] = experiment: Inhibition of bacteria PDC-3 assessed as second order rate constant K2/K using nitrocefin as substrate
Acinetobacter baumannii [39] = experiment: Synergistic antibacterial activity against Acinetobacter baumannii PR319 producing OXA-23/24/40 assessed as cefepime MIC at 4 ug/ml by broth microdilution method; type: functional; details: dose 4 µg/ml
Escherichia coli [40] = experiment: Antibacterial activity against Escherichia coli DH10B transfected with pBC SK (-) OXA-48 by broth microdilution method; type: functional

O=C(NNC(=O)[C@@H]1CC[C@@H]2CN1C(=O)N2OS(=O)(=O)O)[C@@H]1CCNC1
> 16 µg/mL: MIC (Acinetobacter baumannii [5]) | MIC (Acinetobacter baumannii [7]) | MIC (Acinetobacter baumannii [13]) | MIC (Acinetobacter baumannii [14]) | MIC (Acinetobacter baumannii [25])
≤ 0.12 µg/mL: MIC (Klebsiella pneumoniae [1]) | MIC (Klebsiella pneumoniae [2]) | MIC (Escherichia coli [4]) | MIC (Klebsiella pneumoniae [6]) | MIC (Klebsiella pneumoniae [8]) | MIC (Klebsiella pneumoniae [9]) | MIC (Klebsiella pneumoniae [10]) | MIC (Pseudomonas aeruginosa [11]) | MIC (Klebsiella pneumoniae [15]) | MIC (Klebsiella pneumoniae [17]) | MIC (Klebsiella pneumoniae [18]) | MIC (Klebsiella pneumoniae [19]) | MIC (Escherichia coli [20]) | MIC (Klebsiella pneumoniae [21]) | MIC (Escherichia coli [23]) | MIC (Klebsiella pneumoniae [24]) | MIC (Klebsiella pneumoniae [28]) | MIC (Acinetobacter baumannii [29]) | MIC (Klebsiella pneumoniae [30]) | MIC (Klebsiella pneumoniae [31]) | MIC (Pseudomonas aeruginosa [32]) | MIC (Klebsiella pneumoniae [33]) | MIC (Pseudomonas aeruginosa [34]) | MIC (Escherichia coli [35]) | MIC (Escherichia coli [37])
9 10^-4/s: K (Bacteria [22])
6.3 10^5/M/s: K (Bacteria [38])
8 µg/mL: MIC (Pseudomonas aeruginosa [3])
4 µg/mL: MIC (Acinetobacter baumannii [27]) | MIC (Pseudomonas aeruginosa [36])
29 nM: Kd [12]
16 µg/mL: MIC (Pseudomonas aeruginosa [16]) | MIC (Acinetobacter baumannii [26])

NC(=O)[C@@H]1CC[C@@H]2CN1C(=O)N2OS(=O)(=O)[O-].[Na+] [AVIBACTAM SODIUM]
> 16 µg/mL: MIC (Pseudomonas aeruginosa [3]) | MIC (Acinetobacter baumannii [39]) | MIC (Escherichia coli [40]) | MIC (Acinetobacter baumannii [14]) | MIC (Acinetobacter baumannii [25]) | MIC (Pseudomonas aeruginosa [36])
3.5 10^-4/s: K (Bacteria [22])
16 µg/mL: MIC (Acinetobacter baumannii [27])
90 nM: Kd [12]
4 µg/mL: MIC (Pseudomonas aeruginosa [11])
0.5 µg/mL: MIC (Klebsiella pneumoniae [2])
≤ 0.12 µg/mL: MIC (Klebsiella pneumoniae [1]) | MIC (Escherichia coli [4]) | MIC (Klebsiella pneumoniae [6]) | MIC (Klebsiella pneumoniae [18]) | MIC (Klebsiella pneumoniae [28]) | MIC (Klebsiella pneumoniae [31]) | MIC (Klebsiella pneumoniae [33])
2.9 10^4/M/s: K (Bacteria [38])
